Each structure is given as a SMILES string.

The results in this text go back to ChEMBL document CHEMBL1140589, “Dipeptidyl-alpha,beta-epoxyesters as potent irreversible inhibitors of the cysteine proteases cruzain and rhodesain” (Bioorg Med Chem Lett, 2007).

Test [1] addresses Cruzipain (Trypanosoma cruzi) (UniProt P25779). Put plainly: (§1) Inhibition of cruzain. Also on record: concentration or dose not given beside the values. As to conditions: concentration not given here. In a few lines: (§2)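 Recombinant enzyme at 4 nM with Z-Phe-Arg-AMC substrate in buffer A (100 mM Na acetate pH 5.5, 5 mM DTT, 0.001% Triton X-100). Enzyme and inhibitor were preincubated 5 min at 25 °C, then substrate was added. Inhibitor serial dilutions were made in DMSO, 10–10,000 nM. IC50 was read directly from a semi-log plot of rate versus inhibitor concentration.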

Test [2] addresses Rhodesain (Trypanosoma brucei rhodesiense) (UniProt Q95PM0). Put plainly: (§3) Inhibition of rhodesain. Also on record: concentration or dose not given beside the values. As to conditions: concentration not given here. In outline: as §2
In test [3] the test system is Trypanosoma brucei brucei. The test is described as follows: (§4) Inhibition of Trypanosoma brucei brucei cathepsin B. As to conditions: concentration not given here. In outline:
(§5)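 Recombinant T. brucei cathepsin B at 40 nM with Z-Phe-Arg-AMC in buffer A (100 mM Na acetate pH 5.5, 5 mM DTT, 0.001% Triton X-100). Enzyme was preincubated 5 min at 25 °C with inhibitor (500–10,000 nM, DMSO serial dilutions) before substrate addition. Cleavage was followed by fluorescence at ex 355/em 460 nm, 25 °C. IC50 was taken from a semi-log rate versus concentration plot.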

The subject of test [4] is Trypanosoma brucei brucei. The test is described as follows: Antimicrobial activity against Trypanosoma brucei brucei. Type of test: functional. Also on record: concentration or dose not given beside the values.
The next test addresses Cruzipain (Trypanosoma cruzi, UniProt P25779). The test is described as §1. In a few lines: as §2
The target of test [5] is Cruzipain (Trypanosoma cruzi) (UniProt P25779). Put plainly: Ratio of kinact to ki for cruzain. Also on record: unit not given here. In outline: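 Continuous assay: enzyme was added by the instrument to inhibitor dilutions with Z-Phe-Arg-AMC in pH 5.5 acetate/DTT buffer while fluorescence was recorded. Progress curves were followed 5 min at 25 °C over a 10-fold dilution range of inhibitor. kobs came from pseudo-first-order fits. For hyperbolic kobs dependence, kinact and Ki were fitted by nonlinear regression to a two-step irreversible mechanism with substrate correction.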
Chain of Cruzipain (Trypanosoma cruzi) (P25779 123-467 limits assumed): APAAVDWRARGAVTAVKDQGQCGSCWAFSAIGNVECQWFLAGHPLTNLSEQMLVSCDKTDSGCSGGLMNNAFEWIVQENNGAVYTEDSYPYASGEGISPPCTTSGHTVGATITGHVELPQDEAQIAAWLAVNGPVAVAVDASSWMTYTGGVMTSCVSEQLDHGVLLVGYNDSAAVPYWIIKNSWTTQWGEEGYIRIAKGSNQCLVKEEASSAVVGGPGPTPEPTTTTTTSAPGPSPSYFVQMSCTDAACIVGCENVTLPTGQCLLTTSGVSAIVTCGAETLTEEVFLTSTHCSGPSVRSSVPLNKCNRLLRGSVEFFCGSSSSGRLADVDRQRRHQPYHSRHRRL

For a further test, the target named is Rhodesain (Trypanosoma brucei rhodesiense, UniProt Q95PM0). Described as §3. In a few lines:
as §2

Test [6] in a line: as §4. In a few lines: as §5

Chain of Rhodesain (Trypanosoma brucei rhodesiense) (Q95PM0 1-450): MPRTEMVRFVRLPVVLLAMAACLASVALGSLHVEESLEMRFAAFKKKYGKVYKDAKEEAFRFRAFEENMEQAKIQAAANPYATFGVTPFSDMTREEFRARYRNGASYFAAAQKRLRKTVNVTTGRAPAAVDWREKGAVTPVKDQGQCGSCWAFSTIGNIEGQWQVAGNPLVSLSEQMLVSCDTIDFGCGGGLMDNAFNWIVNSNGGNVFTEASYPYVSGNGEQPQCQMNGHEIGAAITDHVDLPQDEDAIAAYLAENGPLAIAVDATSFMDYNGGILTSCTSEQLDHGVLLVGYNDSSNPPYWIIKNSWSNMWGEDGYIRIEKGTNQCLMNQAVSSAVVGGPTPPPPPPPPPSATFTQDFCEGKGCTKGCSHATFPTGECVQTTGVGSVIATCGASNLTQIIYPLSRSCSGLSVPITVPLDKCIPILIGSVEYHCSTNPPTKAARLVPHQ
Chain of Cruzipain (P25779 whole entry): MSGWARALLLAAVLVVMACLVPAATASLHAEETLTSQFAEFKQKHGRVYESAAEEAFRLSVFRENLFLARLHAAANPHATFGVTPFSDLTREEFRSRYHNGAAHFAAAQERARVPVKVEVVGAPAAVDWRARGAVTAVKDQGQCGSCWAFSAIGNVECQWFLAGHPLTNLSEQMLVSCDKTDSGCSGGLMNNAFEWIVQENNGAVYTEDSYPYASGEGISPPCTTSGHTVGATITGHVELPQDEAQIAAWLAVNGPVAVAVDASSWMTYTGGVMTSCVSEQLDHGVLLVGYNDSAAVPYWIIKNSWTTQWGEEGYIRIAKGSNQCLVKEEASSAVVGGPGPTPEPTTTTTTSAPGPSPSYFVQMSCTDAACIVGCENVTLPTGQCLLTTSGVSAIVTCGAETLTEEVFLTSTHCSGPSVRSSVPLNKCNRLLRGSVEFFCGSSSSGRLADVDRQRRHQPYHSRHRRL
Chain of Rhodesain (Q95PM0 whole entry): as the sequence (Q95PM0 1-450) above

On to `CCOC(=O)[C@@H]1O[C@H]1[C@@H](O)[C@H](CCc1ccccc1)NC(=O)[C@H](Cc1ccccc1)NC(=O)OCc1ccccc1`, for which the inhibition in test [1] stood at 1%; in test [2], 3%; in test [3] it was 3%. In test [4], the Inhibition is reported as 17%.

Regarding `CCOC(=O)[C@@H]1O[C@@H]1C(=O)[C@H](CCc1ccccc1)NC(=O)[C@H](Cc1ccccc1)NC(=O)OCc1ccccc1`, the results for the inhibition in test [1], in test [2] and in test [3] were 55%, 80% and 47%, respectively. In addition, the figures for the IC50 (against Cruzipain; against Rhodesain; in test [6]) were 50 nM, 30 nM and 400 nM, respectively. For the same molecule, the Ratio in test [5] amounted to 25200. For the same molecule, the Inhibition in test [4] is -2%.

For `CCOC(=O)[C@H]1O[C@H]1C(=O)[C@H](CCc1ccccc1)NC(=O)[C@H](Cc1ccccc1)NC(=O)OCc1ccccc1`, the figures for the inhibition in test [1], in test [2] and in test [3] were 93%, 98% and 51%, respectively. Also, the values for the IC50 (against Cruzipain; at Rhodesain; in test [6]) were 20 nM, 3.5 nM and greater than 1000 nM, respectively. For the same molecule, in test [5], the Ratio came to 82900. Also, the Inhibition in test [4] is reported as 42%.

As for `CC(C)CCNC(=O)[C@H](CC(C)C)NC(=O)[C@H]1OC1C(=O)O` (single isomer, unassigned), the Ratio in test [5] was 70600.

`CCOC(=O)[C@H]1O[C@H]1[C@H](O)[C@H](CCc1ccccc1)NC(=O)[C@H](Cc1ccccc1)NC(=O)OCc1ccccc1`: the inhibition in test [1] is 5%; in test [2], -4%; in test [3] it was 6%. For the same molecule, in test [4], the Inhibition was -37%.

Molecule `O=C(N[C@@H](Cc1ccccc1)C(=O)N[C@@H](CCc1ccccc1)C(=O)[C@@H]1CO1)OCc1ccccc1` registered an IC50 on Cruzipain of 10 nM. For the same molecule, the Ratio in test [5] was found to be 330000.

`O=C(N[C@@H](Cc1ccccc1)C(=O)N[C@@H](CCc1ccccc1)C(=O)[C@H]1CO1)OCc1ccccc1` registered a half-inhibitory concentration (IC50) at Cruzipain greater than 1000 nM. In addition, the Ratio in test [5] is 128000.

As to `CN1CCN(C(=O)N[C@@H](Cc2ccccc2)C(=O)N[C@H](/C=C/S(=O)(=O)c2ccccc2)CCc2ccccc2)CC1` [K-777], the inhibition in test [1] was 100%; in test [2], 72%. For the same molecule, the half-maximal inhibitory concentration (IC50) in test [6] amounted to 2000 nM. Moreover, in test [4], the Inhibition is 99%.

What is called inhibition is the drop in the measured response relative to a control, in per cent. For orientation: Inhibition means the change of the read-out against control, counted positive when it falls. As usually defined, the IC50 is the concentration needed to halve the response being measured.
